Assay results: PMC10515597 (ACS Omega, 2023)
Where a SMILES comes first, the peptide text is derived from it. Bridges are numbered along the chain shown (N, C = ends). Roman numbers before positions name the chains, in order. The star is where a group is joined. X2 = O=C(N=C(NCc1ccc(C(=O)*)cc1)Nc1ccc(Br)cc1)c1ccccc1

What was measured:
[1] = test system: L. amazonensis intracellular amastigotes; test: Antiamastigote activity in infected macrophages; type: cell-based, Leishmania amazonensis; conditions: 24 h; for IC50: Leishmania amazonensis, Macrophage, read-out: IC50 amastigote
Method in brief: (§1)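 Swiss mouse peritoneal macrophages (3 × 10⁵ cells mL⁻¹, complete RPMI-1640) adhered on coverslips for 4 h at 37 °C, 5% CO₂. They were infected 18 h with stationary-phase L. amazonensis promastigotes (MPRO/BR/1972/M1841-LV-79) at 10:1 and washed. Test compound (0.02–10 μM) was added for 24 h. Giemsa-stained cells were counted for infection index (% infected cells × parasites per infected cell). IC50 by nonlinear regression. Duplicates, three independent experiments.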

[2] = test system: Leishmania amazonensis amastigotes; conditions: read-out: IC50-ama; L. amazonensis amastigotes ref 28; cited from earlier work
[3] = test system: L. mexicana intracellular amastigotes; test: Antiamastigote activity in infected macrophages; type: cell-based; conditions: Leishmania mexicana, Macrophage, 48 h, read-out: IC50 amastigote
Method in brief: as §1, with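 “8” for “18”, “mexicana” for “amazonensis”, “(MNYC/BZ/62/M379)” for “(MPRO/BR/1972/M1841-LV-79)”, “48” for “24”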

[4] = test system: L. mexicana promastigotes; test: Antipromastigote assay, viable promastigotes counted with trypan blue; type: cell-based; conditions: Leishmania mexicana, read-out: IC50 promastigote
Method in brief: (§2)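 Promastigotes were grown at 28 °C to mid-log phase: L. amazonensis (MPRO/BR/1972/M1841-LV-79) in LIT medium, L. mexicana (MNYC/BZ/62/M379) in Schneider's medium with 10% heat-inactivated FBS. Exponential-phase cells were plated at 1 × 10⁷ mL⁻¹ with test compound 1.28–100 μM. After 72 h, viable promastigotes were counted by trypan blue in a Neubauer chamber. Duplicates, three independent experiments.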

[5] = test system: L. amazonensis promastigotes; test: as above; type: cell-based; conditions: Leishmania amazonensis, 72 h, read-out: IC50 promastigote
Method in brief: as §2

[6] = Cytotoxic activity, MTT colorimetric method; type: cell-based, Swiss mice; conditions: Swiss, mouse, murine peritoneal macrophages

Structure (SMILES) | infection rate, fold lower than untreated cells and Amph B ([1]; L. amazonensis, at the tested concentrations (10 and 5 μM)) | IC50 [2] [µM] | IC50 [1] [µM] | IC50 [3] [µM] | IC50 [4] [µM] | IC50 [5] [µM] | CC50 [6] [µM]
CC(C)C[C@H](NC(=O)[C@H](Cc1c[nH]cn1)NC(=O)[C@H](Cc1ccc(O)cc1)NC(=O)[C@H](CCCNC(=N)N)NC(=O)[C@H](Cc1ccc(O)cc1)NC(=O)[C@H](CCCCN)NC(=O)[C@@H](N)CCCCN)C(=O)N[C@@H](CCCCN)C(=O)N1CCC[C@H]1C(=O)N[C@@H](Cc1ccccc1)C(=O)NCCCC[C@H](NC(=O)[C@H](Cc1ccccc1)NC(=O)[C@@H]1CCCN1C(=O)[C@H](CCCCN)NC(=O)[C@H](CC(C)C)NC(=O)[C@H](Cc1c[nH]cn1)NC(=O)[C@H](Cc1ccc(O)cc1)NC(=O)[C@H](CCCNC(=N)N)NC(=O)[C@H](Cc1ccc(O)cc1)NC(=O)[C@H](CCCCN)NC(=O)[C@H](CCCCN)NC(=O)c1ccc(CNC(=NC(=O)c2ccccc2)Nc2ccc(Br)cc2)cc1)C(N)=O [(GVL1)-p-Bt] (I: X2-KKYRYHLKPFK-NH2 / II: H-KKYRYHLKPF; amide I:11-II:C) | 3–4 fold | – | – | – | – | – | –
C[C@@H]1[C@H](O)[C@@H](C)/C=C/C=C/C=C/C=C/C=C/C=C/C=C/[C@H](O[C@@H]2O[C@H](C)[C@@H](O)[C@H](N)[C@@H]2O)C[C@@H]2O[C@](O)(C[C@@H](O)C[C@@H](O)[C@H](O)CC[C@@H](O)C[C@@H](O)CC(=O)O[C@H]1C)C[C@H](O)[C@H]2C(=O)O [Amph B, amphotericin B] | – | 4.9 | 0.63 ± 0.02 | 0.73 ± 0.2 | 0.45 ± 1.2 | 0.7 ± 0.2 | –
O=C(O)c1ccc(CN/C(=N/C(=O)c2ccccc2)Nc2ccc(Br)cc2)cc1 [GVL1, (Z)-4-((2-benzoyl-3-(4-bromophenyl)guanidino)methyl) benzoic acid] | – | – | 8.9 ± 1.41 | 7.5 ± 3.53 | 51.8 ± 0.1 | 34.4 ± 0.1 | –
O=C(NC(=Nc1ccc(Br)cc1)NCc1ccccc1)c1ccccc1 [LQOF-G2, N-benzoyl-N′-benzyl-N″(4-bromophenyl)guanidine] | – | 5.6 | 5.6 ± 2.5 | – | – | 19.6 ± 0.2 | 737.9 ± 1.4
